A short description of data set [1]: Lethal dose in guinea pig. In kind it is toxicity, organism-based, Cavia porcellus. Conditions: in vivo. An outline of the steps:
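Male Hartley guinea pigs of about 350 g. LD50 determined by the up-and-down method.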

A further data set is filed under the species Cavia porcellus. Kind of data set: Positive inotropic effect was determined by measuring force of contraction of papillary muscle in guinea pig at a driving rate of 1.0 Hz. Format: functional, Muscle tissue. In short, it runs like this: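 Isolated guinea pig papillary muscle paced at 1.0 Hz in Krebs-Henseleit solution (Ca2+ 3.2 mM, 30 °C). Compounds added cumulatively to the bath every 20 min. Contraction force recorded on oscillographic paper. pD2 = molar concentration giving 50% of maximum positive inotropic effect, read from concentration-response curves in five to six muscles; mean reported.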

SMILES strings stand for the structures.

As usually defined, the LD50 is the dose at which mortality reaches 50%. Low readings indicate a more toxic substance, high ones a less toxic substance. `CCCCCC(=O)O[C@@H]1C2CCC3[C@@](C)(O)C4CC(O)C(C)(C)C4(O)C(O)C[C@]31C[C@@]2(C)O` (stereo not given in full) showed an LD50 in data set [1] of 0.34 mg/kg. The compound also showed a pD2 in the data set filed under Cavia porcellus of 5.75.
In data set [1], `CCCCC(=O)O[C@@H]1C2CCC3[C@@](C)(O)C4CC(O)C(C)(C)C4(O)C(O)C[C@]31C[C@@]2(C)O` (stereo not given in full) yielded an LD50 of 0.17 mg/kg. In the data set filed under Cavia porcellus, the pD2 is reported as 6.41.
In data set [1], `CC(=O)O[C@@H]1C2CCC3[C@@](C)(O)C4CC(O)C(C)(C)C4(O)C(O)C[C@]31C[C@@]2(C)O` (stereo not given in full) showed an LD50 of 1.3 mg/kg. Further, the pD2 in the data set filed under Cavia porcellus worked out at 6.31.
The like results for `CCC(=O)O[C@@H]1C2CCC3[C@@](C)(O)C4CC(O)C(C)(C)C4(O)C(O)C[C@]31C[C@@]2(C)O` (stereo not given in full) were, in that order, 0.044 mg/kg and 6.67.
The like results for `CC(C)(C)C(=O)O[C@@H]1C2CCC3[C@@](C)(O)C4CC(O)C(C)(C)C4(O)C(O)C[C@]31C[C@@]2(C)O` (stereo not given in full) were, in that order, 0.36 mg/kg and 5.78.
Consider `CC1(C)C(O)CC2C1(O)C(O)C[C@]13C[C@@](C)(O)C(CCC1[C@@]2(C)O)[C@H]3OC(=O)CCCl` (stereo not given in full), for which the median lethal dose (LD50) in data set [1] was 0.17 mg/kg. Moreover, in the data set listed under Cavia porcellus, the pD2 is 6.96.
As to `CC1(C)[C@@H](O)C[C@@H]2[C@]1(O)[C@H](O)C[C@]13C[C@@](C)(O)[C@H](CCC1[C@@]2(C)O)[C@H]3O[C@H]1O[C@@H](CO)[C@H](O)[C@@H](O)[C@@H]1O` (stereo not given in full), the LD50 in data set [1] was less than 6 mg/kg. The pD2 in the data set listed under Cavia porcellus is recorded as less than 4.
For `CC1(C)C(O)CC2C1(O)C(O)C[C@]13C[C@@](C)(O)C(CCC1[C@@]2(C)O)[C@H]3OC(=O)C1CCCCC1` (stereo not given in full), in that order: 0.31 mg/kg and 6.17.
For `CC1(C)C(O)CC2C1(O)C(O)C[C@]13C[C@@](C)(O)C(CCC1[C@@]2(C)O)[C@H]3O` (stereo not given in full), in that order: 0.45 mg/kg and 6.15.
`CCCCCCC(=O)O[C@@H]1C2CCC3[C@@](C)(O)C4CC(O)C(C)(C)C4(O)C(O)C[C@]31C[C@@]2(C)O` (stereo not given in full) showed a pD2 in the data set filed under Cavia porcellus of 5.32.
`CCCC(=O)O[C@@H]1C2CCC3[C@@](C)(O)C4CC(O)C(C)(C)C4(O)C(O)C[C@]31C[C@@]2(C)O` (stereo not given in full) showed an LD50 in data set [1] of 0.12 mg/kg. For the same compound, the pD2 in the data set filed under Cavia porcellus is recorded as 6.81.
For `CC1(C)C(O)CC2C1(O)C(O)C[C@]13C[C@@](C)(O)C(CCC1[C@@]2(C)O)[C@H]3OC(=O)c1ccccc1` (stereo not given in full), in that order: 1.35 mg/kg and 5.79.
For `CC(O)C(=O)O[C@@H]1C2CCC3[C@@](C)(O)C4CC(O)C(C)(C)C4(O)C(O)C[C@]31C[C@@]2(C)O` (stereo not given in full), in that order: 0.08 mg/kg and 6.54.
